Laboratory results as given in ChEMBL document CHEMBL4130355, “Development of a series of novel 4-anlinoquinazoline derivatives possessing quinazoline skeleton: Design, synthesis, EGFR kinase inhibitory efficacy, and evaluation of anticancer activities in vitro” (Eur J Med Chem, 2017).

Experiments:
MCF7 = test: Antiproliferative activity against human MCF7 cells after 72 hrs by MTT assay; format: functional, cell-based; settings: MCF7, 72 h
HepG2 [1] = test: Antiproliferative activity against human HepG2 cells after 72 hrs by MTT assay; format: functional, cell-based; settings: HepG2, 72 h
SH-SY5Y = test: Antiproliferative activity against human SH-SY5Y cells after 72 hrs by MTT assay; format: functional, cell-based
A549 = test: Antiproliferative activity against human A549 cells after 72 hrs by MTT assay; format: functional, cell-based; settings: A549, 72 h
DU-145 = test: Antiproliferative activity against human DU145 cells after 72 hrs by MTT assay; format: functional, cell-based; settings: DU-145, 72 h
HepG2 [2] = test: Cytotoxicity against human HepG2 cells at 10 uM after 48 hrs by LDH release assay (reference value: 100%); format: functional
Outline: (§1)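 LDH release. HepG2 cells at 1.0 × 10^5/well were incubated 24 h at 37 °C, then treated at 2.5–40 µM for 48 h. Cells lysed with 2% lysate for 1 h gave the full-release (100%) reference; medium-only cells were the low control. LDH in the supernatant was measured per kit. Triplicates, three independent repeats.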

HepG2 [3] = test: Cytotoxicity against human HepG2 cells at 2.5 uM after 48 hrs by LDH release assay (reference value: 100%); format: functional; outline: as §1
HepG2 [4] = test: Cytotoxicity against human HepG2 cells at 5 uM after 48 hrs by LDH release assay (reference value: 100%); format: functional
Outline: (§2)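 HepG2 seeded at 1.0 × 10^5 cells/well, grown 24 h at 37 °C in 5% CO2, then dosed for 48 h. LDH in supernatant read on plate reader per kit. Maximal release (100% cytotoxicity) came from lysis with 2% (V/V) lysate for 1 h at 37 °C; medium-only cells served as natural release. Triplicate, three independent runs.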

HepG2 [5] = test: Cytotoxicity against human HepG2 cells at 20 uM after 48 hrs by LDH release assay (reference value: 100%); format: functional; outline: as §1
HepG2 [6] = test: Cytotoxicity against human HepG2 cells at 40 uM after 48 hrs by LDH release assay (reference value: 100%); format: functional; outline: as §2

Compound	IC50 (MCF7) [µM]	IC50 (HepG2 [1]) [µM]	IC50 (SH-SY5Y) [µM]	IC50 (A549) [µM]	IC50 (DU-145) [µM]	Activity (HepG2 [2]) [%]	Activity (HepG2 [3]) [%]	Activity (HepG2 [4]) [%]	Activity (HepG2 [5]) [%]	Activity (HepG2 [6]) [%]
COc1cc2c(Nc3cccc(C#N)c3)ncnc2cc1OCCCN1CCC(C)CC1	24.4	18.2	7.33	18.7	17.7	–	–	–	–	–
COc1cc2c(Nc3ccccc3C#N)ncnc2cc1OCCCN1CCCCC1	15.2	14.2	13.4	14.7	15.3	–	–	–	–	–
COc1cc2c(Nc3ccc(C#N)cc3)ncnc2cc1OCCCN1CCC(N(C)C)CC1	31	33.6	24.3	42.4	28.3	–	–	–	–	–
CCN(CC)CCCOc1cc2ncnc(Nc3ccc(C#N)cc3)c2cc1OC	> 100	59.4	> 100	50.6	68.9	–	–	–	–	–
COc1cc2c(Nc3ccc(C#N)cc3)ncnc2cc1OCCCN(CCO)CCO	36.8	40.3	48.1	26.1	20.2	–	–	–	–	–
COc1cc2c(Nc3ccccc3C#N)ncnc2cc1OCCCN1CCC(C)CC1	31.9	4.03	29	22.7	11.9	–	–	–	–	–
COc1cc2c(Nc3ccc(C#N)cc3)ncnc2cc1OCCCN1CCCCC1CCO (stereo not given)	> 100	> 100	> 100	> 100	> 100	–	–	–	–	–
COc1cc2c(Nc3ccc(C#N)cc3)ncnc2cc1OCCCN(C)Cc1ccccc1	> 100	> 100	> 100	> 100	> 100	–	–	–	–	–
COc1cc2c(Nc3ccc(C#N)cc3)ncnc2cc1OCCCN1CCCCC1	35.1	20.7	18.8	23.5	24.4	–	–	–	–	–
COc1cc2c(Nc3ccc(C#N)cc3)ncnc2cc1OCCCN1CCN(CCO)CC1	25.2	28.1	36.8	9.82	29.3	–	–	–	–	–
COc1cc2c(Nc3cccc(C#N)c3)ncnc2cc1OCCCN1CCCCC1	44.8	29.5	11.2	37	29.1	–	–	–	–	–
COc1cc2c(Nc3ccc(C#N)cc3)ncnc2cc1OCCCN1CCCC1	16.2	20.9	8.08	21.8	14.4	–	–	–	–	–
CCOC(=O)C1CCN(CCCOc2cc3ncnc(Nc4ccc(C#N)cc4)c3cc2OC)CC1	34.9	57.7	47.2	89.9	52.3	–	–	–	–	–
COc1cc2c(Nc3cccc(C#N)c3)ncnc2cc1OCCCN1CCCC1	33.9	18.2	10.6	39.9	19.1	–	–	–	–	–
CCN1CCN(CCCOc2cc3ncnc(Nc4cccc(C#N)c4)c3cc2OC)CC1	19.9	13.7	6.27	18.7	18.2	–	–	–	–	–
CCN1CCN(CCCOc2cc3ncnc(Nc4ccccc4C#N)c3cc2OC)CC1	9.07	2.11	12.6	6.91	5.87	–	–	–	–	–
COc1cc2c(Nc3ccc(C#N)cc3)ncnc2cc1OCCCN1CCC(CO)CC1	35.1	61.8	21.6	> 100	53.2	–	–	–	–	–

Compound	IC50 (MCF7) [µM]	IC50 (HepG2 [1]) [µM]	IC50 (SH-SY5Y) [µM]	IC50 (A549) [µM]	IC50 (DU-145) [µM]	Activity (HepG2 [2]) [%]	Activity (HepG2 [3]) [%]	Activity (HepG2 [4]) [%]	Activity (HepG2 [5]) [%]	Activity (HepG2 [6]) [%]
CCN1CCN(CCCOc2cc3ncnc(Nc4ccc(C#N)cc4)c3cc2OC)CC1	29.9	9.58	5.44	16	34.4	–	–	–	–	–
COc1cc2c(Nc3ccc(C#N)cc3)ncnc2cc1OCCCN1CCN(C)CC1	71.1	13.8	13	48.8	46.5	–	–	–	–	–
COc1cc2c(Nc3ccc(C#N)cc3)ncnc2cc1OCCCN1CCOCC1	> 100	0.77	> 100	59.4	98.2	–	–	–	–	–
COc1cc2c(Nc3ccccc3C#N)ncnc2cc1OCCCN1CCN(C)CC1	17.8	26.4	32.4	23.4	19.4	–	–	–	–	–
COc1cc2c(Nc3cccc(C#N)c3)ncnc2cc1OCCCN1CCOCC1	> 100	1.89	> 100	65.5	77.8	–	–	–	–	–
COc1cc2c(Nc3ccc(C#N)cc3)ncnc2cc1OCCCN1CCC(O)CC1	> 100	67.9	> 100	29.9	74.9	–	–	–	–	–
COc1cc2c(Nc3ccc(C#N)cc3)ncnc2cc1OCCCN1CCN(c2ccncc2)CC1	22.9	12.6	31.6	25.4	22.9	–	–	–	–	–
COc1cc2c(Nc3ccc(C#N)cc3)ncnc2cc1OCCCN1CCC(C)CC1	43.1	32.1	7.9	32.3	16.6	–	–	–	–	–
COc1cc2c(Nc3ccc(C#N)cc3)ncnc2cc1OCCCN(C)CCO	41.4	45.2	83.7	29	17.4	–	–	–	–	–
COc1cc2c(Nc3cccc(C#N)c3)ncnc2cc1OCCCN1CCN(C)CC1	23.1	18.3	6.89	27.7	12.1	–	–	–	–	–
COc1cc2c(Nc3ccccc3C#N)ncnc2cc1OCCCN1CCCC1	16.2	24.5	28.9	21.8	18.7	–	–	–	–	–
COc1cc2c(Nc3ccc(C#N)cc3)ncnc2cc1OCCCN(C)C	45	> 100	34.9	60.5	35.2	–	–	–	–	–
COc1cc2c(Nc3ccccc3C#N)ncnc2cc1OCCCN1CCOCC1	98.4	3.68	> 100	46.8	68.5	–	–	–	–	–
COc1cc2c(Nc3ccc(C#N)cc3)ncnc2cc1OCCCN1CCC(N2CCCCC2)CC1	19.6	8.84	9.81	30.7	15.6	–	–	–	–	–
COc1cc2c(Nc3ccc(C#N)cc3)ncnc2cc1OCCCN(CCO)Cc1ccccc1	> 100	> 100	> 100	47.4	> 100	–	–	–	–	–
COc1cc2c(Nc3ccc(C#N)cc3)ncnc2cc1OCCCN1CCc2ccccc2C1	> 100	> 100	> 100	> 100	> 100	–	–	–	–	–
COc1cc2ncnc(Nc3ccc(F)c(Cl)c3)c2cc1OCCCN1CCOCC1 [GEFITINIB]	–	–	–	–	–	45.36	42.08	48.69	45.24	47.62
